Test system: MS2 coat protein
Assay: apparent Kd, MS2 coat protein; higher = weaker binding; RNA-MaP array; FMN 200 µM where present
Summary of the method: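 On Illumina sequencing-chip clusters, designs were transcribed by stalled E. coli RNA polymerase and titrated with SNAP-549-labelled MS2 coat protein (0.7 or 1.5 nM, doubling to 3 µM), without and then with constant ligand, in 100 mM Tris-HCl pH 7.5, 80 mM KCl, 4 mM MgCl2, BSA, DTT, yeast tRNA and Tween-20. Apparent Kd is the median of filtered per-cluster curve fits to green signal normalised to red-channel RNA signal and control-cluster median Fmax.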

[1] = designed as: OFF switch for flavin mononucleotide, no ligand
[2] = ligand present: flavin mononucleotide, designed as: OFF switch for flavin mononucleotide
[3] = designed as: ON switch for flavin mononucleotide, no ligand
[4] = ligand present: flavin mononucleotide, designed as: ON switch for flavin mononucleotide

| Sequence | apparent Kd [1] [nM] | apparent Kd [2] [nM] | apparent Kd [3] [nM] | apparent Kd [4] [nM] |
| --- | --- | --- | --- | --- |
| AAGAAGAUAGGAUAUACGAGGAGAGGAGAGAAGAGGUGAGGACAUGAGGAUCACCCAUGUAGAAGGAUCAGGAA | 46.6 | 35.6 |  |  |
| GGCGGCGCGGGCCACCGCAGAACCAGAAGGACAUGAGGAUCACCCAUGUAACAAAACAGGGCGGUGUAGGAUAUGGCAGGCCCG | 41.9 | 89.5 |  |  |
| CUUUUGUGAGGAUAUUAGUAGUAAAUGAUUAAAAUUAUUACUGAGAAGGCACAUGAGGAUCACCCAUGUUCCUC | 45.1 | 655 |  |  |
| GCGCAGUCAGGAUAUGCCGCUUGCGAUCACCGUUGGCAAAGGCAGAAGGGACAUGAGGAUCACCCAUGUGGCGC | 19.3 | 22.9 |  |  |
| AUAAUGUGAGGAUAUACAUGAGGAUCACCCAUGUAAUUAAAUCGGAGAGCCACAAUUCGUAGAAGGUACAUUUA | 22 | 27.7 |  |  |
| GCAAAACAUGAGGAUCACCCAUGUCAACAAAAUCAAGGAUAUGAGCCGGCAAUGCCAGCAUCAGAAGGUGAACCUU |  |  | 81.9 | 86.5 |
| AGUCAGAGAGGAUAUACAUGGGAAAAAAAAGUAAGAUCCCUACAUGAGGAUCACCCAUGUAGAAGGCUCUGACA | 28.6 | 36 |  |  |
| GAUCCUCGGUCAGGAUAUCCCGGCCGGCGGCCGGGAGAAGGGACAUGAGGAUCACCCAUGUUUCGGUCCUUACCCGCUUGGGUC | 34 | 37.1 |  |  |
| UAUGAACAUGAGGAUCACCCAUGUGGUACGAUCACAGGAUAUCACCUCGGACGUGCGAUGUGAGAAGGGUGAUGGU |  |  | 81.6 | 29.4 |
| CCAUGGCAUGUAGGAUAUGUCUGACAAAGUCAGACAGAAGGACAUGAGGAUCACCCAUGUAGGAAAUAACCACAUAAGCCAUGG | 6.32 | 5.86 |  |  |
| UUGCGGUAGGAGAAGGACAGAGGCUUAAUUACAUACAUGAGGAUCACCCAUGUAGGAUAUCCUACCUAACGCGGACUCCUCCAG | 7.65 | 7.83 |  |  |
| AUGUGGUGCGUAGGAUAUCAUUAAAGAAAACCCUGAGAAGGACGUGAGGACAUGAGGAUCACCCAUGUGGAUCACCCAUGUCAA | 316 | 278 |  |  |
| CGUGCGUAUGUGAGGAUAUGCUGGUCCUUGGAUCGGCAGAAGGUACAUGAGGAUCACCCAUGUGGUGUCGUUCU | 252 | 292 |  |  |
| GCUGUGGCAUGAGGAUAUGCUCAGCUUUGCUGAGCAGAAGGCAUGUCAAUAGACAUGAGGAUCACCCAUGUAGUUAACACAGCA |  |  | 462 | 32.9 |
| CCAAGCUGUGUGAGGAUAUGCUGGUCGAAAGAUCAGCAGAAGGCACAUGAGGAUCACCCAUGUGAAAAGCUUGG | 18.3 | 50.9 |  |  |
| CUUCUGUAAGGAUAUGUAUGCUCCUGGUAUGUCGCGAGGAGACAGAAGGUACAUGAGGAUCACCCAUGUGGGCG | 168 | 304 |  |  |
| CAUGUCUGAGGAUAUCGUUUUUUGUACAUGAGGAUCACCCAUGUCCUAUUUUUUAUAUUACGAGAAGGCAGUGGAU | 36.4 | 22.2 |  |  |
| GGAUCUGCAGGAUAUAUAAAAUGGCGUGAUGGAUUGUCUGUACAUGAGGAUCACCCAUGUAGAAGGGCGUUCCA | 29.1 | 58.3 |  |  |
| GUCAGCUCGUGAGGAUAUACAACACUGCUUCGCCAGUGUAUUAAGAUCACAUGAGGAUCACCCAUGUAGAAGGCACGAGCUGAU | 14.4 | 216 |  |  |

| Sequence | apparent Kd [1] [nM] | apparent Kd [2] [nM] | apparent Kd [3] [nM] | apparent Kd [4] [nM] |
| --- | --- | --- | --- | --- |
| AUCGGAUUGUAGAAGGGUGACAUGAGGAUCACCCAUGUUCAAAUGCGUUUUUCGGUAAUUGUUCCACAGGAUAUACUGUCCGAG |  |  | 675 | 139 |
| GGUGGACAUGAGGAUCACCCAUGUGAGGAUAUCGGCCGGUUCGCGGUGGCUGGCGUCUCGAGAAGGCACAUAGU | 99.1 | 139 |  |  |
| AAACAUGUCCGAGGAUAUCUGGAAACAUUUUCAAGAGAAGGCGGACAUGAGGAUCACCCAUGUCUCUCCUCAUCAACUACAAAU | 21.2 | 181 |  |  |
| CGCGAACAGGUUAACAUGAGGAUCACCCAUGUGGACUCAUGGUAGGAUAUCGGGAAGGAGGAAACCGAGAAGGGCUGGUGAGCC |  |  | 634 | 443 |
| CCCUCGGGAGGAUAUGGGUGUUUUUACAUGAGGAUCACCCAUGUGGAGUAACAUGUGGGUCCAGAAGGCCCAAGGG | 1400 | 663 |  |  |
| GCGACGAAAGUCGAACGAUGUAGCAGAAGGACAUGAGGAUCACCCAUGUCAGCUGUAACAGCCAUGUAGGAUAUGCUACAUCGC | 4.19 | 5.42 |  |  |
| GGAGACCUCACAGGAUAUGCUGGACUUUGUCCAGCAGAAGGGUGAAACAUGAGGAUCACCCAUGUUGGUCUCCAAAUAUUUAAU |  |  | 660 | 54.1 |
| UCAUUUUACACAGGAUAUAUUCAUAUACAGUUGUUUGGCUCUUACAUGUUAGUAGAAGGGUGCAACAUGAGGAUCACCCAUGUA |  |  | 279 | 274 |
| GUAGUGUAUGUAGGAUAUGUGAAGGAAACCUUUACAGAAGGACAUGAGGAUCACCCAUGUAUUACAGUCAGCAAUCUGACUGUU | 28.4 | 107 |  |  |
| UUCCUGGUGUAGAAGGAGGCCGAGCUCAAGCGGACGUCCUGAAUUGCGGGCCUAGGAUAUACAUGAGGAUCACCCAUGUACGGA | 39.8 | 111 |  |  |
| AAUUUAAUACAUGAGGAUCACCCAUGUAAAUUAAUUAAGAUCAAGGAUAUCAGCUCGUUUAGAGCUGAGAAGGUGAUCACAUGU |  |  | 343 | 97 |
| CCUGGAUCAUGAGGAUAUGGCACCUUAUUGGUGCCAGAAGGCAUGUCUCUUGACAUGAGGAUCACCCAUGUAAUAAAUUCCAGG |  |  | 1020 | 124 |
| ACCAUGUAAGGAUAUGCGCGGCCCUAAAUCAAUGAGCAAGCGCAGAAGGUACAUGAGGAUCACCCAUGUCACCG | 16.6 | 51.4 |  |  |
| AAAUAAAUCACAGGAUAUCUAGGGAUACAUGAGGAUCACCCAUGUUUGCAAAGAGAAGGGUGACAGUAUUAUCAGAUCAACAAU |  |  | 210 | 38.1 |
| AGCUGUGGCCGAGGAUAUCUAACAAUCCUAACCGAAAUAUAAUCGGACAUGAGGAUCACCCAUGUAGAGAAGGCGGUCUCAGCA | 92.4 | 237 |  |  |
| GGAAUCUGUGUCACUCCAUUGACAUGAGGAUCACCCAUGUCGCAGGAUAUCAGGCGCGGAGCGACUGAGAAGGGCGACUCGCGG | 86.4 | 50.5 |  |  |
| CCCAGUUAGGAAGGAUAUUGUACAUGAGGAUCACCCAUGUAAUAAAUGAGGAUCACGGAUGUAUACAAGAAGGUCCGGAUAGGC | 70.4 | 140 |  |  |
| GUUUCGUCAGGAUAUGUGGCUUCGAUCGUGCGAAGAAGGCUACAGAAGGCACAUGAGGAUCACCCAUGUUCGUC |  | 34.6 |  |  |
| CAAUUUAUAGCAGGAUAUAUAAUACAAUGAUUAAUAGAAGGGUUUAAUACAUGAGGAUCACCCAUGUCAUGUGUCAUAAUAACC | 33.4 | 28.8 |  |  |

| Sequence | apparent Kd [1] [nM] | apparent Kd [2] [nM] | apparent Kd [3] [nM] | apparent Kd [4] [nM] |
| --- | --- | --- | --- | --- |
| AAGAAGUCAGGAUAUGCAUGGCGGGACUUGCGUCGUGGCGUGCAGAAGGGACAUGAGGAUCACCCAUGUGGAGG | 162 | 222 |  |  |
| AAAUAGUUAGGAUAUACAUGAGGAUCACCCAUGUGGACUUAUGGCGAUUAAUUUAGUGGUAGAAGGGACUCAAA | 53.8 | 51.4 |  |  |
| AGGUCAACCACAGGAUAUGGCUAGCAUAGCUAGCCAGAAGGGUGGUCGUAACCAUGUAAAUACAUGAGGAUCACCCAUGUAUCC |  |  | 235 | 66.5 |
| UUGGACGUCGUAGGAUAUGUAGGAUAUUCCUACAUGAGGAUCACCCAUGUUGACAUGGAAGAAGGACAGAUGGACGAUGUCCAU |  |  | 298 | 6.98 |
| CGUAUUAAACAAGGAUAUCAUUUGUGUACAAGUUUUACAUGAGGAUCACCCAUGUUAAAUGGUUUUGAGAAGGUGUUUAGAUCG |  |  | 35.3 | 25.9 |
| CAACCGUUGCAGAAGGUUAAAUAAAUCAACUUAUGGACAACAUGAGGAUCACCCAUGUUUUUGUUGAAGGAUAUGCAAGGGUUG | 6.25 | 5.85 |  |  |
| CUGUGUAAAGGAUAUACAUGAGGAUCACCCAUGUGAUGUCCAAACCUGAACGGUUCGUGUAGAAGGUUGCUCUU | 20.9 | 19 |  |  |
| AAAAAACAUGAGGAUCACCCAUGUAAUAAAACGUCAGGAUAUUGAUUUUAUUAUUUAUUGCGAGAAGGGACAAAAA |  |  | 37.1 | 24.4 |
| ACAUGAUAUGUAGGAUAUCACAACAUGAGUUUUAUUAUUGUUAUUUAUGAUUGAGAAGGACAUUUACAUGAGGAUCACCCAUGU | 17.8 | 12.3 |  |  |
| GGAUAGGACAGAGGAUAUACGUGCUAGAGAUACUAGCAAAAUUUCCUCACAUGAGGAUCACCCAUGUAGAAGGCUCUCCUAUCG | 8.7 | 31.5 |  |  |
| CUUUGACAUGAGGAUCACCCAUGUGAGGAUAUGAUGCGAUCGUCGAAAGACGAUAGCAUCAGAAGGCACAUAUG | 85.7 | 238 |  |  |
| AAUUUACAUGAGGAUCACCCAUGUCAGGAUAUGGUUUUAUUUUUUUCUUUUUUUGAUUCCAGAAGGGACAGUUA | 148 | 79.6 |  |  |
| GUUCUUCCUGUAAGGAUAUCCAUGUAUCAAUGUAUGGAGAAGGUACAUGAGGAUCACCCAUGUCACCCGCGUUA | 16.6 | 39.8 |  |  |
| UUGGAAAACAUGAGGAUCACCCAUGUGAAGCCGGCUAGUACACAGGAUAUCCAGAACGCCGAGUUGGAGAAGGGUGAUCAGUCG |  |  | 38 | 80.4 |
| AAAGCGUGAGGAUAUGAGGCGCCGGGCCGGUUGGUGCGGAUUCAGAAGGCACAUGAGGAUCACCCAUGUAGGAA | 23.4 | 36.2 |  |  |
| GAUUAACAUGAGGAUCACCCAUGUGAGGAUAUGGACUUGCCCACUUAACCAUUAGAGUCUAGAAGGCGCAUCUA | 29.4 | 25.5 |  |  |
| AAUAUAUUAAGUGAGGAUAUCAUAGAAAAAACAUGAGGAUCACCCAUGUGGGAAACCUGGUCGGGUGAGAAGGCACUUAAUAUAU |  |  | 992 | 88.4 |
| GUCGUGUAAGGAUAUGCAUCGAGGUAGCGAAUGUUGCAGGUGUAGAAGGUACAUGAGGAUCACCCAUGUAAUGU | 22.2 | 30.1 |  |  |
